Experimental data published in ChEMBL document CHEMBL5143735, “Design, Synthesis, and Characterization of [18F]mG2P026 as a High-Contrast PET Imaging Ligand for Metabotropic Glutamate Receptor 2” (J Med Chem, 2022).

Assays:
[1] = molecular target: Metabotropic glutamate receptor 6 (Homo sapiens, UniProt O15303); assay: Agonist activity at mGlu6 receptor (unknown origin) expressed in human Flp-In-T-REx-293 cells by luciferase based GloSensor cAMP Assay; format: functional, cell-based, HEK293
Procedure, shortened: (§1)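 Tetracycline-inducible Flp-In T-REx-293 cells stably carrying mGluR4, mGluR6 or mGluR8, grown in DMEM with 10% FBS, hygromycin B and blasticidin at 37 °C, 5% CO2. Gi/o-coupled receptor activation read as intracellular cAMP change by split-luciferase GloSensor biosensor. EC50 from four-parameter logistic fit of concentration–response curves; each assay run at least three times.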

[2] = molecular target: Metabotropic glutamate receptor 1 (Homo sapiens, UniProt Q13255); assay: Agonist activity at mGlu1 receptor (unknown origin) expressed in human Flp-In-T-REx-293 cells by Ca2+ mobilization assay
[3] = molecular target: Metabotropic glutamate receptor 4 (Homo sapiens, UniProt Q14833); assay: Agonist activity at mGlu4 receptor (unknown origin) expressed in human Flp-In-T-REx-293 cells by luciferase based GloSensor cAMP Assay; format: functional, cell-based, HEK293; procedure, shortened: as §1
[4] = molecular target: Metabotropic glutamate receptor 5 (Homo sapiens, UniProt P41594); assay: Agonist activity at mGlu5 receptor (unknown origin) expressed in human Flp-In-T-REx-293 cells by Ca2+ mobilization assay
[5] = molecular target: Metabotropic glutamate receptor 8 (Homo sapiens, UniProt O00222); assay: Agonist activity at mGlu8 receptor (unknown origin) expressed in human Flp-In-T-REx-293 cells by luciferase based GloSensor cAMP Assay; format: functional, cell-based, HEK293; procedure, shortened: as §1
[6] = in vivo; details: cynomolgus monkey, plasma
[7] = Unbound fraction in cynomolgus monkey plasma measured upto 140 mins by ultracentrifugation
[8] = in vivo; details: cynomolgus monkey, whole blood and plasma

Sequence of Metabotropic glutamate receptor 8 (O00222 whole entry): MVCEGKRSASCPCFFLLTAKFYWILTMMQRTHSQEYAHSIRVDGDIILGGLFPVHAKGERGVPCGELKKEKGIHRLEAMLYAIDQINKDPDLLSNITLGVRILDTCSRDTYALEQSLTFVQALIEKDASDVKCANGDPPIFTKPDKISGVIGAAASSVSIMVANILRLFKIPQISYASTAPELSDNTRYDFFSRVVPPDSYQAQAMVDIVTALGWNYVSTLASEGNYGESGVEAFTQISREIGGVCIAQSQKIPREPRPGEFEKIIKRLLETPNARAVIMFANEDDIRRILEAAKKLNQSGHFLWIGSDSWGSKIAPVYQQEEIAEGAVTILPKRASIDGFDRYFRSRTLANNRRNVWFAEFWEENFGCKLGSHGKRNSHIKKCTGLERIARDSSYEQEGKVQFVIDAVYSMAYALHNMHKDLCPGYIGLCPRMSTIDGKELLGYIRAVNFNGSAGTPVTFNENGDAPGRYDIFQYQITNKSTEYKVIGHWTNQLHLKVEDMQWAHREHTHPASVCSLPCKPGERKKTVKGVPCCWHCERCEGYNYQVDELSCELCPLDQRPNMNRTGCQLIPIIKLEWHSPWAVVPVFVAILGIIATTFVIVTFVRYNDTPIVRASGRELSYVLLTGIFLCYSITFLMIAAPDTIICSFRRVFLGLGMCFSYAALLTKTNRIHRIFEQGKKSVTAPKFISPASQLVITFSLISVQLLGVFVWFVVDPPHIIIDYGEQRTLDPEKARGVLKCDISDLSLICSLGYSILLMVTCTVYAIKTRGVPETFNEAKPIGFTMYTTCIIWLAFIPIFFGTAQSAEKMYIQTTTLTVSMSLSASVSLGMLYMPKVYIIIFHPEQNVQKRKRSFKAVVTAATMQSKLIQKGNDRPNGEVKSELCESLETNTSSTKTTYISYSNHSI
Sequence of Metabotropic glutamate receptor 6 (O15303 whole entry): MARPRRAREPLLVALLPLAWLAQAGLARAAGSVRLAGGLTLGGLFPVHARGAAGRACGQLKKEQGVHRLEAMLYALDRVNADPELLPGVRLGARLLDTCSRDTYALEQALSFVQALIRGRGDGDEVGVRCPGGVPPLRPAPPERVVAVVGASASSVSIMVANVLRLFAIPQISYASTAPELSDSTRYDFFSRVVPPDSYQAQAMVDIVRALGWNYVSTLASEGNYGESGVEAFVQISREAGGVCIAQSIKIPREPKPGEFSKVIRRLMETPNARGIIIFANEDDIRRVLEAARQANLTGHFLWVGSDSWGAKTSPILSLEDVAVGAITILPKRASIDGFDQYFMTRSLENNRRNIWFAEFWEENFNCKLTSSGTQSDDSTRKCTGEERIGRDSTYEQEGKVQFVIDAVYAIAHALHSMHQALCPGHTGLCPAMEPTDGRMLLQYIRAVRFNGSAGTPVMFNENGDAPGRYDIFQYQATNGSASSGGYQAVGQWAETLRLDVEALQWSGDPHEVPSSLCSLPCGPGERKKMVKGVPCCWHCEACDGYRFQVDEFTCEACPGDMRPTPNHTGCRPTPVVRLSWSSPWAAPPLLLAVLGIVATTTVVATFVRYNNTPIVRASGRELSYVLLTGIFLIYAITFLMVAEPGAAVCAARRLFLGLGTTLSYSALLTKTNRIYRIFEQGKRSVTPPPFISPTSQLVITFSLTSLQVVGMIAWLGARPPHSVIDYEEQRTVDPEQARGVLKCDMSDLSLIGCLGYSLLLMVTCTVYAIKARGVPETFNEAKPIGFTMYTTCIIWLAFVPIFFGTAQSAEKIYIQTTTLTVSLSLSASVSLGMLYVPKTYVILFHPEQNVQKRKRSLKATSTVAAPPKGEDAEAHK
Sequence of Metabotropic glutamate receptor 4 (Q14833 whole entry): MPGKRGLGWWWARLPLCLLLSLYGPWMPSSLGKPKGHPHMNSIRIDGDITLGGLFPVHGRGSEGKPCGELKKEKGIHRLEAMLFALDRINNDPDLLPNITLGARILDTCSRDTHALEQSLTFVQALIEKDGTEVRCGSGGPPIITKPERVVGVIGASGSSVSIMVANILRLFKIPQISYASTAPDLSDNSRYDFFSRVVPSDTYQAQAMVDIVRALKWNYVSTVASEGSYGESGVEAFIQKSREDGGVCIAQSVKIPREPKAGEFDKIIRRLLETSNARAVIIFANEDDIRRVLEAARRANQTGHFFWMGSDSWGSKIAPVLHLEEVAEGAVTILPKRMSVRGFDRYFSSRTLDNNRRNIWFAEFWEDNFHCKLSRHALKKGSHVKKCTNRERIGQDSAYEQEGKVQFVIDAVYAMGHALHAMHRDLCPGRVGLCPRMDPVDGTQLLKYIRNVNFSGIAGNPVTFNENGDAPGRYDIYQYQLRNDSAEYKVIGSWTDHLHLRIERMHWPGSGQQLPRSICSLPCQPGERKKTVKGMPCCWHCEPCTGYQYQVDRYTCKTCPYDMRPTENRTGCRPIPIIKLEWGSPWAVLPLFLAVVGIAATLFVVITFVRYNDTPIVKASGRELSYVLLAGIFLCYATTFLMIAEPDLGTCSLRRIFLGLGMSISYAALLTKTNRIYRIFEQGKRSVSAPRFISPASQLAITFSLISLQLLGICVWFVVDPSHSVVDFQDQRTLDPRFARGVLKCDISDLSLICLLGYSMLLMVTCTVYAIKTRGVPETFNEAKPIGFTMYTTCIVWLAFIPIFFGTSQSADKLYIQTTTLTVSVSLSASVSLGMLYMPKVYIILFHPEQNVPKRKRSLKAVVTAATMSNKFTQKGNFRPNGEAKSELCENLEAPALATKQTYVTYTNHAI
Sequence of Metabotropic glutamate receptor 5 (P41594 whole entry): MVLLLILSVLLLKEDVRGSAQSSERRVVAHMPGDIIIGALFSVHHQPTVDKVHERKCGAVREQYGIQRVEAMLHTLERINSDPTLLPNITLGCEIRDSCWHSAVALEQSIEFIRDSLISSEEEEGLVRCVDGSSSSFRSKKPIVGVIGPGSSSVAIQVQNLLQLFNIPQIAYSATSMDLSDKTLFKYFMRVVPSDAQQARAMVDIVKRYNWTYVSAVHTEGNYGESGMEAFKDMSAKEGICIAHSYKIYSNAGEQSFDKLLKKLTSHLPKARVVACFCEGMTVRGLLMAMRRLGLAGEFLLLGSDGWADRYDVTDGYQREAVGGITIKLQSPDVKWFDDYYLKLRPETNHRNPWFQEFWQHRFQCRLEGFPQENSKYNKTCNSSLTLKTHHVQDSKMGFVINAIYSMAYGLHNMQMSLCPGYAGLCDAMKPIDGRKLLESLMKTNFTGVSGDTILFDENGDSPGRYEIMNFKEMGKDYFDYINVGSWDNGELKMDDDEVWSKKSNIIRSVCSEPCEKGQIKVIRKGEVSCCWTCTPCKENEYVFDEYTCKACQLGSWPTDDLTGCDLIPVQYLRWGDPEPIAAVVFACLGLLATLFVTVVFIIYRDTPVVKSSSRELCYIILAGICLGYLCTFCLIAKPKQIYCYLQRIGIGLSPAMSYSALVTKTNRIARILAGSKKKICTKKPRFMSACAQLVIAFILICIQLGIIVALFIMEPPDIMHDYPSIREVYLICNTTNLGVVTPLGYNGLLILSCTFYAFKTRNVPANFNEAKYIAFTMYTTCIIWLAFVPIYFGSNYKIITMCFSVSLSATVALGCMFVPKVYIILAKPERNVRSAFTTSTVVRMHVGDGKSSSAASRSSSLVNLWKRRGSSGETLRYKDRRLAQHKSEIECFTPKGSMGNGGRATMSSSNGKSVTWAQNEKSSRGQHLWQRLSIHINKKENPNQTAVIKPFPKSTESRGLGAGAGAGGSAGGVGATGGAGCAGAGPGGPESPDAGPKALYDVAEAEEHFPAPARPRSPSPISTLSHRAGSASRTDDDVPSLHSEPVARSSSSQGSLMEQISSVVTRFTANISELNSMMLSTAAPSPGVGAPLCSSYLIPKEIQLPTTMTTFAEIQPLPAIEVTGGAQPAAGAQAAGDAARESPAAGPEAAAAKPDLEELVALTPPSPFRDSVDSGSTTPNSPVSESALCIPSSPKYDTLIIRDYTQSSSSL
Sequence of Metabotropic glutamate receptor 1 (Q13255 whole entry): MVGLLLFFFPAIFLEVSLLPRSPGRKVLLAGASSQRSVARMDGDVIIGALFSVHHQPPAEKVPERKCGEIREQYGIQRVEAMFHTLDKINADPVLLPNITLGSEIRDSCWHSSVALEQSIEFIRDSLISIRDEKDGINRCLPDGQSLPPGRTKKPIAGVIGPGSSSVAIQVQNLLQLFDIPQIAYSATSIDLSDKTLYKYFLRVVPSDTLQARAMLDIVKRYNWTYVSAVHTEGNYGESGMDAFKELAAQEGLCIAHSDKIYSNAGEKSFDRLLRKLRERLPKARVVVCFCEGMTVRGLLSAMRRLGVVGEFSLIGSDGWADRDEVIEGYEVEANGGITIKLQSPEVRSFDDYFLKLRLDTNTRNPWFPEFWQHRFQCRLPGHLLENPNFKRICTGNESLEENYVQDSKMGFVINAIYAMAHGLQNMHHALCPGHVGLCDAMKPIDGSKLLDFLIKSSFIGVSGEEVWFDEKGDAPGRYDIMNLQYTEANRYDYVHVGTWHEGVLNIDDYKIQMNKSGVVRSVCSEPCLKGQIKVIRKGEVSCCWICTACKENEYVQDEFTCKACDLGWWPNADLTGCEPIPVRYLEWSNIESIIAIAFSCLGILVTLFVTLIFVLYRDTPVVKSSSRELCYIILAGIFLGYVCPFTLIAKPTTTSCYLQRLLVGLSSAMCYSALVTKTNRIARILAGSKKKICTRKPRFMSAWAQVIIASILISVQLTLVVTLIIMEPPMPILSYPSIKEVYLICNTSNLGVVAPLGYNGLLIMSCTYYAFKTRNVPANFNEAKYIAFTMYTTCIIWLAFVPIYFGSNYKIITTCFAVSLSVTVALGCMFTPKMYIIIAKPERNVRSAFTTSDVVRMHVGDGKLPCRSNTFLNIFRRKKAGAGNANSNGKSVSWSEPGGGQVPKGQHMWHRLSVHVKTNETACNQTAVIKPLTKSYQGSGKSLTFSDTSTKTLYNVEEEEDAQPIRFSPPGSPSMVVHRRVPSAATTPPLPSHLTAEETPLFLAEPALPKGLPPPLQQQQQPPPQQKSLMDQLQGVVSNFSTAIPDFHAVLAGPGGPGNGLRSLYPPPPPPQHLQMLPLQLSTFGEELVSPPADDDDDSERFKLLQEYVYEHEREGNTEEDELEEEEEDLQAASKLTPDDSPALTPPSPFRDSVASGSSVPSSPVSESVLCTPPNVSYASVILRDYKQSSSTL

Row | SMILES | EC50 [1] | EC50 [2] | EC50 [3] | EC50 [4] | EC50 [5] | remaining at 1.5 h [6] | fraction unbound at 2.333 h [7] | blood plasma ratio at 11 min [8]
1 | Fc1cc(Cl)ccc1N1CCN(Cc2ccn3c(CC4CC4)nnc3c2C(F)(F)F)CC1 | > 10 µM | > 10 µM | > 10 µM | > 10 µM | > 10 µM | – | – | –
2 | Fc1ccc(N2CCN(Cc3ccn4c(CC5CC5)nnc4c3C(F)(F)F)CC2)c(Cl)c1 | > 10 µM | > 10 µM | > 10 µM | > 10 µM | > 10 µM | – | – | –
3 | O=C(c1cnc2c(cnn2CC2CC2)c1C(F)(F)F)N1CCN(c2ccc(F)cc2F)CC1 | > 1 µM | > 1 µM | > 1 µM | > 1 µM | > 1 µM | – | – | –
4 | FC(F)(F)c1c(CN2CCC(c3ccc([18F])cc3Cl)CC2)ccn2c(CC3CC3)nnc12 | – | – | – | – | – | 49.3% | 0.12 | 1.12
5 | Fc1ccccc1N1CCN(Cc2ccn3c(CC4CC4)nnc3c2C(F)(F)F)CC1 | > 10 µM | > 10 µM | > 10 µM | > 10 µM | > 10 µM | – | – | –
6 | Fc1ccc(N2CCN(Cc3cc(C(F)(F)F)cn4c(CC5CC5)nnc34)CC2)c(F)c1 | > 10 µM | > 10 µM | > 10 µM | > 10 µM | > 10 µM | – | – | –
